A word on the IC50: it is the point on the concentration scale where inhibition reaches its midpoint. Read a low IC50 as inhibition by little substance. By inhibition is commonly meant the change of the read-out against control, counted positive when it falls.

Experiment [1] addresses T1, Serine/threonine-protein kinase B-raf (Homo sapiens, UniProt P15056). In words: Inhibition of BRAF (unknown origin).
Experiment [2] deals with Serine/threonine-protein kinase B-raf (Homo sapiens), P15056 [V600E]. Put plainly: Inhibition of human BRAF V600E mutant at 10 uM by ELISA. (In general: In an ELISA, binding on a coated surface is turned into a signal by an enzyme label.)
Serine/threonine-protein kinase B-raf (Homo sapiens), P15056 [V600E], sequence (P15056 whole entry V600E): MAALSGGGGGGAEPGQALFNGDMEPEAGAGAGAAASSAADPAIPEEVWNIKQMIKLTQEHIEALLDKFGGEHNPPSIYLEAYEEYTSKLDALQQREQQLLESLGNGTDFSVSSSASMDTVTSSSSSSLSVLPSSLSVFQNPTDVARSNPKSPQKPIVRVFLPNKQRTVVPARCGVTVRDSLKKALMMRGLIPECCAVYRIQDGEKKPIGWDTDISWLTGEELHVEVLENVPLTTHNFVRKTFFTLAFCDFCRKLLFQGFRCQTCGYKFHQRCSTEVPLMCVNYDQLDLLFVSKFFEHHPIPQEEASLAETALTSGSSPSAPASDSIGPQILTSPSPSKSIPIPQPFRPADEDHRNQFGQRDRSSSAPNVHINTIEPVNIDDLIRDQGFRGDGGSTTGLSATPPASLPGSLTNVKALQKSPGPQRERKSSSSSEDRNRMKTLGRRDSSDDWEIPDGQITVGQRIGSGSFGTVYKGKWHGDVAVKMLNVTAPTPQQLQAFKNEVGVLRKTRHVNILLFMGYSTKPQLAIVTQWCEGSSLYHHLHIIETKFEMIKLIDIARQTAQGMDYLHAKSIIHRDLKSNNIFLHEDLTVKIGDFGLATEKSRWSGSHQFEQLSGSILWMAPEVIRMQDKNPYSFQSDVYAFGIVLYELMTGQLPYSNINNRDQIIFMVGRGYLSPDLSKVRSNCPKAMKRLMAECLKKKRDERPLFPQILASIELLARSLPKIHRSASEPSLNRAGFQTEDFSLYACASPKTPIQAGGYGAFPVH
Experiment [3] concerns the target T1, Serine/threonine-protein kinase B-raf. Put plainly: Inhibition of human wild type BRAF at 10 uM by ELISA. Summed up:
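Wild-type BRAF kinase inhibition run in the same manner as the V600E-B-RAF ELISA, reported as percent inhibition at 10 µM.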

Experiment [4] addresses Serine/threonine-protein kinase B-raf (Homo sapiens, UniProt P15056, V600E). In words: Inhibition of human BRAF V600E mutant by ELISA.

T1 sequence (P15056 whole entry): as the sequence (P15056 whole entry V600E) above, with E600V counted along it
Serine/threonine-protein kinase B-raf (Homo sapiens, UniProt P15056, V600E), sequence (P15056 2-766 V600E limits assumed): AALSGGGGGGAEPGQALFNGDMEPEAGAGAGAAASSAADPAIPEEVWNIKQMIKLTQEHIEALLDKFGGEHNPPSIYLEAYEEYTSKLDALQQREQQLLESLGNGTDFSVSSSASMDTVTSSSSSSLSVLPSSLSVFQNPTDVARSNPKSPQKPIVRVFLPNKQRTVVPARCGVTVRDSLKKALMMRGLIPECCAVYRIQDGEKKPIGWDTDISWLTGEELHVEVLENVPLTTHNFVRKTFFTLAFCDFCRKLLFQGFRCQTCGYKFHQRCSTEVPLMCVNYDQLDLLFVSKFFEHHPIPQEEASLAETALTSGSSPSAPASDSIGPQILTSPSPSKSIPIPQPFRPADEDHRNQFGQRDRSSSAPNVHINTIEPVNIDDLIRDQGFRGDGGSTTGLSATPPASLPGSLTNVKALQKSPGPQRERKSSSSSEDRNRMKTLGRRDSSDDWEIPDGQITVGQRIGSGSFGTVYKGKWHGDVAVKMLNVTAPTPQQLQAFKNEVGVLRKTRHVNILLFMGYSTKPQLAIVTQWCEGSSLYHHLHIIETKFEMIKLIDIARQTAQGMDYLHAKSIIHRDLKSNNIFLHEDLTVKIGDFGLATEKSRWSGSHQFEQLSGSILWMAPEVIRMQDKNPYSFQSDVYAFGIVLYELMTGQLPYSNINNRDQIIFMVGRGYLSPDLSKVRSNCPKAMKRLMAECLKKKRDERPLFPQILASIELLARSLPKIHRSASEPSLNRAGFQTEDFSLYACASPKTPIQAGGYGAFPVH

`CCCS(=O)(=O)Nc1ccc(F)c(-n2cc(-c3cncnc3)c3nc(N(C)C4CCN(CC)CC4)ccc32)c1F` [XP-102]: the half-maximal inhibitory concentration (IC50) in experiment [1] was 0.0004 µM.
In the case of `O=S(=O)(NCCNc1nccc(-n2ccc3cccnc32)n1)c1ccccc1`, the inhibition in experiment [2] came to 66.5%; in experiment [3], 52.3%.
For `O=S(=O)(NCCNc1nccc(-n2ccc3cccnc32)n1)c1ccc(F)cc1`, the inhibition in experiment [2] amounted to 89.5%; in experiment [3] it was 55.9%.
For `O=C(NCCNc1nccc(-n2ccc3cccnc32)n1)c1ccccc1`, the inhibition in experiment [2] and in experiment [3] was 86.3% each time.
For `Cc1ccc(C(=O)NCCCNc2nccc(-n3ccc4cccnc43)n2)cc1`, the inhibition in experiment [2] came to 61.6%; in experiment [3], 50%.
Regarding `O=C(NCCCNc1nccc(-n2ccc3cccnc32)n1)c1ccccc1`, the figures for the inhibition in experiment [2] and in experiment [3] were 69.4% and 60.9%, respectively.
`O=S(=O)(NCCCNc1nccc(-n2ccc3cccnc32)n1)c1cccc(C(F)(F)F)c1`: the inhibition amounted to 96.1% in experiment [2] and 86.3% in experiment [3]. Moreover, the IC50 in experiment [4] came to 1.1 µM.
Consider `O=C(NCCNc1nccc(-n2ccc3cccnc32)n1)c1ccc(F)cc1`, for which the inhibition in experiment [2] was 70%; in experiment [3] it was 56.8%.
Take `Cc1ccc(S(=O)(=O)NCCCNc2nccc(-n3ccc4cccnc43)n2)cc1`: the inhibition stood at 93% in experiment [2] and 83.3% in experiment [3]. The concentration for half-maximal inhibition (IC50) in experiment [4] amounted to 1 µM.
In the case of `O=S(=O)(NCCCNc1nccc(-n2ccc3cccnc32)n1)c1ccc(F)cc1`, the inhibition in experiment [2] came to 95.2%; in experiment [3] it was 79.7%. For the same compound, half-maximal inhibition in experiment [4] (IC50) was put at 0.88 µM.
For the compound `O=C(Nc1ccc(Br)cc1)Nc1ccc(F)c(C(=O)c2c[nH]c3ncccc23)c1F`, the inhibition amounted to 92% in experiment [2] and 80.1% in experiment [3].
`O=S(=O)(NCCCNc1nccc(-n2ccc3cccnc32)n1)c1cccc(Br)c1`: the results for the inhibition in experiment [2] and in experiment [3] were 96.7% and 89.4%, respectively. In experiment [4], this compound gave an IC50 of 0.5 µM.
Take `O=C(Nc1ccc(F)c(C(=O)c2c[nH]c3ncccc23)c1F)Nc1cccc2ccccc12`: the results for the inhibition in experiment [2] and in experiment [3] were 85.6% and 68.9%, respectively.
Consider `O=C(NCCCNc1nccc(-n2ccc3cccnc32)n1)c1c(F)cccc1F`, for which the inhibition was 72.6% in experiment [2] and 67.2% in experiment [3].
Turning to `O=S(=O)(NCCCNc1nccc(-n2ccc3cccnc32)n1)c1ccccc1`, the inhibition in experiment [2] turned out to be 95.5%; in experiment [3] it was 81.4%. In experiment [4], this compound yielded an IC50 of 0.75 µM.
In the case of `COc1ccc(S(=O)(=O)NCCNc2nccc(-n3ccc4cccnc43)n2)cc1`, the inhibition in experiment [2] is 56.7%; in experiment [3], 39.2%.
Take `O=C(NCCNc1nccc(-n2ccc3cccnc32)n1)C1CCCCC1`: the inhibition in experiment [2] was found to be 73.7%; in experiment [3], 43.4%.
Regarding `O=C(Nc1ccccc1)Nc1ccc(F)c(C(=O)c2c[nH]c3ncccc23)c1F`, the inhibition is 94.5% in experiment [2] and 86.5% in experiment [3].
Turning to `Cc1ccc(C(=O)NCCNc2nccc(-n3ccc4cccnc43)n2)cc1`, the inhibition in experiment [2] is 81.8%; in experiment [3] it was 53.8%.
Regarding `O=C(NCCNc1nccc(-n2ccc3cccnc32)n1)c1ccc(Cl)cc1`, the results for the inhibition in experiment [2] and in experiment [3] were 0.16% and -1.1%, respectively.
With `O=S(=O)(NCCNc1nccc(-n2ccc3cccnc32)n1)c1ccc(Br)cc1`, the inhibition in experiment [2] was determined as 65.9%; in experiment [3], 44.6%.
In the same order, the values of `COc1ccc(NC(=O)Nc2ccc(F)c(C(=O)c3c[nH]c4ncccc34)c2F)cc1` are 81.3% and 69.6%.
As to `COc1ccc(S(=O)(=O)NCCCNc2nccc(-n3ccc4cccnc43)n2)cc1`, the values for the inhibition in experiment [2] and in experiment [3] were 94.5% and 82.1%, respectively. In experiment [4], this compound returned an IC50 of 0.79 µM.
In the same order, the values of `Cc1ccc(NC(=O)Nc2ccc(F)c(C(=O)c3c[nH]c4ncccc34)c2F)cc1` are 98.4%, 77.6% and 0.085 µM.
As for `O=C(Nc1cccc(F)c1)Nc1ccc(F)c(C(=O)c2c[nH]c3ncccc23)c1F`, the inhibition in experiment [2] is 49%; in experiment [3], 51.2%.
Take `O=C(NCCCNc1nccc(-n2ccc3cccnc32)n1)C1CCCCC1`: the inhibition in experiment [2] was 49.6%; in experiment [3], 41.2%.
In the case of `O=S(=O)(NCCNc1nccc(-n2ccc3cccnc32)n1)c1cccc(C(F)(F)F)c1`, the inhibition in experiment [2] turned out to be 18.1%; in experiment [3] it was 10.2%.
In the case of `O=C(NCCNc1nccc(-n2ccc3cccnc32)n1)c1ccc(C(F)(F)F)cc1`, the inhibition in experiment [2] turned out to be 32.9%; in experiment [3], 12.1%.
In the same order, the values of `O=S(=O)(NCCCNc1nccc(-n2ccc3cccnc32)n1)c1ccc(Cl)cc1` are 96.8% and 66.5%.
In the same order, the values of `O=C(NCCNc1nccc(-n2ccc3cccnc32)n1)c1c(F)cccc1F` are -1.9% and 0.1%.
In the same order, the values of `O=C(NCCCNc1nccc(-n2ccc3cccnc32)n1)c1ccc(Cl)cc1` are 80.7% and 72.1%.
In the case of `O=S(=O)(NCCNc1nccc(-n2ccc3cccnc32)n1)c1cccc(Br)c1`, the inhibition in experiment [2] turned out to be 65.3%; in experiment [3], 55.2%.
In the same order, the values of `O=C(NCCCNc1nccc(-n2ccc3cccnc32)n1)c1ccc(C(F)(F)F)cc1` are 15.3% and 9.45%.
`O=C(NCCCNc1nccc(-n2ccc3cccnc32)n1)c1ccc(F)cc1`: the inhibition in experiment [2] came out at 67.5%; in experiment [3] it was 58.7%.
In the case of `O=S(=O)(NCCCNc1nccc(-n2ccc3cccnc32)n1)c1ccc(Br)cc1`, the inhibition in experiment [2] turned out to be 97.7%; in experiment [3], 75.2%. In experiment [4], this compound returned a half-maximal inhibitory concentration (IC50) of 0.35 µM.
On to `Cc1ccc(S(=O)(=O)NCCNc2nccc(-n3ccc4cccnc43)n2)cc1`, for which the inhibition in experiment [2] stood at 41.1%; in experiment [3] it was 26.3%.
In the same order, the values of `O=S(=O)(NCCNc1nccc(-n2ccc3cccnc32)n1)c1ccc(Cl)cc1` are 63.7% and 49.2%.

The values are drawn from ChEMBL document CHEMBL4622853, “Design and synthesis of novel pyrrolo[2,3-b]pyridine derivatives targeting V600EBRAF” (Bioorg Med Chem, 2020).
